{"source": "ChEMBL document CHEMBL2176900", "about": "“Design and synthesis of a novel series of bicyclic heterocycles as potent γ-secretase modulators” (J Med Chem, 2012)", "key": {"[1]": {"tested_on": "Canis familiaris", "experiment": "Antialzheimer activity in beagle dog assessed as amyloid beta 42 level in cerebrospinal fluid at 20 mg/kg, po at 4 hrs by ELISA relative to control"}, "[2]": {"tested_on": "Rattus norvegicus", "experiment": "Antialzheimer activity in Sprague-Dawley rat assessed as amyloid beta 40 level in CSF at 10 mg/kg, po at 25 hrs by ELISA relative to control", "type": "functional", "method_in_brief": "(§1)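 Male Sprague-Dawley rats (180-220 g), fasted overnight, were given 10 mg/kg by gastric intubation as a 5 mg/mL suspension in 0.5% methocellulose. At 2, 4, 7 and 25 h, 50 μL CSF was taken from the cisterna magna under isoflurane, then brain was collected. Aβ37/38/40/42 were measured by MesoScale Discovery sandwich immunoassays. Results are mean % change versus T = 0 h, n = 5.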"}, "[3]": {"tested_on": "Mus musculus", "experiment": "Antialzheimer activity in CD1 mouse assessed as amyloid beta 42 level in brain at 30 mg/kg, po at 24 hrs by ELISA relative to control", "type": "functional", "method_in_brief": "(§2)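 Male CD1 SPF mice, fasted overnight, got a single oral dose of 10 or 30 mg/kg. At each time point the right brain hemisphere was homogenized in 0.4% DEA/50 mM NaCl with protease inhibitors and spun at 221300g for 50 min. The supernatant was neutralized with Tris-HCl pH 6.8. Aβ38 or Aβ42 was read by sandwich ELISA with a fluorogenic peroxidase substrate (ex 320/em 420 nm). Results are mean % change versus T = 0 h, n = 4.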"}, "[4]": {"experiment": "Drug uptake in CD1 mouse brain at 30 mg/kg, po at 24 hrs by LC-MS/MS analysis", "type": "ADME, organism-based", "parameters": "dose 30 mg/kg, route oral", "conditions": "read-out: Drug uptake", "method_in_brief": "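Overnight-fasted male CD1 mice received one oral dose (10 or 30 mg/kg) in 20% Captisol. After sacrifice, the left brain hemisphere was stored at −18 °C. Compound level was quantified by a qualified LC-MS/MS method, alongside EDTA plasma spun at 1900g, 4 °C. n = 4 per time point.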"}, "[5]": {"experiment": "Plasma concentration in CD1 mouse at 10 mg/kg, po at 8 hrs by LC-MS/MS analysis", "type": "ADME, organism-based", "parameters": "dose 10 mg/kg, route oral", "method_in_brief": "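Mice received a single 10 or 30 mg/kg oral dose. Plasma was sampled at several time points up to 48 h, with EDTA plasma obtained by centrifugation at 1900g, 10 min, 4 °C. Compound was quantified by LC-MS/MS, n = 4.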"}, "[6]": {"experiment": "Drug metabolism in dog liver microsomes at 1 uM after 15 mins by ion-trap mass spectrophotometry", "type": "ADME, Canis lupus familiaris, Microsome", "conditions": "read-out: Drug metabolism"}, "[7]": {"tested_on": "Canis familiaris", "experiment": "Antialzheimer activity in beagle dog assessed as amyloid beta 42 level in cerebrospinal fluid at 20 mg/kg, po at 8 hrs by ELISA relative to control"}, "[8]": {"experiment": "Thermodynamic solubility in fed state simulated intestinal fluid", "type": "physicochemical", "conditions": "read-out: Therm_solubility", "method_in_brief": "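Thermodynamic solubility was measured in pH 4.0 and pH 7.4 buffers, 0.01 N HCl, and fasted-state and fed-state simulated intestinal fluids (FaSSIF, FeSSIF). Results are in […].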"}, "[9]": {"tested_on": "Canis familiaris", "experiment": "Antialzheimer activity in beagle dog assessed as amyloid beta 40 level in cerebrospinal fluid at 20 mg/kg, po at 8 hrs by ELISA relative to control"}, "[10]": {"tested_on": "Mus musculus", "experiment": "Antialzheimer activity in po dosed CD1 mouse assessed as amyloid beta 42 level in brain at 4,8 and 24 hrs by ELISA", "type": "functional, organism-based", "method_in_brief": "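Overnight-fasted male CD1 SPF mice got one oral dose (10 or 30 mg/kg) formulated in 20% Captisol in water. Right brain hemisphere was homogenized in 0.4% DEA/50 mM NaCl with protease inhibitors and spun at 221300g. Supernatant was neutralized with Tris-HCl pH 6.8. Aβ42 was measured by ELISA (C-terminal JRF/cAβ42/26 capture, fluorogenic peroxidase read ex 320/em 420 nm). Values are mean % change vs T = 0 h, n = 4.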"}, "[11]": {"experiment": "Drug metabolism in rat liver microsomes at 1 uM after 15 mins by ion-trap mass spectrophotometry", "type": "ADME, Microsome", "conditions": "read-out: Drug metabolism"}, "[12]": {"experiment": "Genotoxicity against human TK6 cells by GreenScreen HC test", "type": "toxicity, cell-based"}, "[13]": {"experiment": "Plasma concentration in beagle dog at 20 mg/kg, po at 8 hrs", "type": "ADME, organism-based, Canis lupus familiaris", "parameters": "dose 20 mg/kg, route oral"}, "[14]": {"target": "Cytochrome P450 2D6 (Homo sapiens, UniProt P10635)", "sequence (P10635 whole entry)": "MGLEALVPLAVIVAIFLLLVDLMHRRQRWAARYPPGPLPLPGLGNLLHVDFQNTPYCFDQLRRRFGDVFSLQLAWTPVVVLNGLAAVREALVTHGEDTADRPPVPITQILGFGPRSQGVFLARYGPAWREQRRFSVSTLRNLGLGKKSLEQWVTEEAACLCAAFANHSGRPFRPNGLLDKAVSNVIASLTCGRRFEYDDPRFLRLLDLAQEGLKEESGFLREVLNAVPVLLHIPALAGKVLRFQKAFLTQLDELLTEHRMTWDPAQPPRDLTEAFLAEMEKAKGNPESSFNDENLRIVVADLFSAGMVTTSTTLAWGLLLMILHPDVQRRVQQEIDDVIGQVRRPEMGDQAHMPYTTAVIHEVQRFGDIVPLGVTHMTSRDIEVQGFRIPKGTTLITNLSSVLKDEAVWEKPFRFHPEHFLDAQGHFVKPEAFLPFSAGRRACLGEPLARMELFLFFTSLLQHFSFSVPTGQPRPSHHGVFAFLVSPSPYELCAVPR", "experiment": "Inhibition of CYP2D6 in human liver microsomes using dextrometorphan as substrate", "type": "ADME, Microsome"}, "[15]": {"tested_on": "Mus musculus", "experiment": "Reduction in total amyloid beta level in CD1 mouse at 30 mg/kg, po at 4 hrs by ELISA relative to control", "type": "functional, organism-based", "parameters": "dose 30 mg/kg", "method_in_brief": "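Overnight-fasted male CD1 Swiss SPF mice were given a single oral dose as a suspension in 20% Captisol in water. Brains were taken at 4 h and the right hemisphere homogenized in 0.4% DEA/50 mM NaCl with protease inhibitors, then spun at 221300g for 50 min. The neutralized supernatant was read by Aβtotal ELISA (capture JRF/rAβ/2, biotinylated 4G8, streptavidin-peroxidase, QuantaBlu, ex 320/em 420 nm). Values are % change versus untreated animals, n ≥ 6.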"}, "[16]": {"tested_on": "Rattus norvegicus", "experiment": "Antialzheimer activity in Sprague-Dawley rat assessed as amyloid beta 40 level in CSF at 10 mg/kg, po at 2 hrs by ELISA relative to control", "type": "functional", "method_in_brief": "as §1"}, "[17]": {"tested_on": "Mus musculus", "experiment": "Inhibition of gamma-secretase in CD1 mouse assessed as total amyloid beta level in brain at 10 mg/kg, po at 8 hrs by ELISA relative to control", "type": "functional", "parameters": "scale not given: the % may be the effect or the level left", "method_in_brief": "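Fasted male CD1 SPF mice were dosed orally at 10 or 30 mg/kg in 20% Captisol. Right hemisphere was homogenized in 0.4% DEA/50 mM NaCl and the high-speed supernatant neutralized. Aβtotal ELISA used N-terminal JRF/rAβ/2 capture, biotinylated 4G8 and streptavidin-peroxidase, then a fluorogenic substrate (ex 320/em 420 nm). Standards spanned 10000–0.3 pg/mL. Values are % change vs T = 0 h, n = 4.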"}, "[18]": {"tested_on": "Mus musculus", "experiment": "Antialzheimer activity in CD1 mouse assessed as amyloid beta 38 level in brain at 30 mg/kg, po at 8 hrs by ELISA relative to control", "type": "functional", "method_in_brief": "as §2"}, "[19]": {"tested_on": "Liver microsomes", "experiment": "Drug metabolism in human liver microsome assessed as reactive metabolite formation by cyanide-trapping assay", "type": "ADME"}, "[20]": {"tested_on": "Rattus norvegicus", "experiment": "Antialzheimer activity in Sprague-Dawley rat assessed as amyloid beta 37 level in CSF at 10 mg/kg, po at 25 hrs by ELISA relative to control", "type": "functional", "method_in_brief": "as §1"}, "[21]": {"experiment": "Thermodynamic solubility in 0.01N HCl", "conditions": "read-out: Therm_solubility"}, "[22]": {"tested_on": "Mus musculus", "experiment": "Antialzheimer activity in CD1 mouse assessed as amyloid beta 42 level in brain at 30 mg/kg, po at 48 hrs by ELISA relative to control", "type": "functional", "method_in_brief": "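Male CD1 mice, fasted overnight, received a single 10 or 30 mg/kg oral dose. Brain was sampled at an added 48 h time point. The DEA-soluble brain fraction was neutralized and Aβ42 was measured by sandwich ELISA with fluorogenic read-out. Values are % versus vehicle.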"}, "[23]": {"tested_on": "Rattus norvegicus", "experiment": "Antialzheimer activity in Sprague-Dawley rat assessed as amyloid beta 42 level in CSF at 10 mg/kg, po at 7 hrs by ELISA relative to control", "type": "functional", "method_in_brief": "as §1"}}, "note": "Active and inactive are the calls of the source. The calls are words filed in the database; no cut-off is given here.", "data": [{"smiles": "COc1nc(Nc2cccc3c2nc(-c2ccc(F)cc2)n3C)ccc1-n1cnc(C)c1", "values": [{"measurement": "Activity", "setting": "[1]", "value": 81, "unit": "%"}, {"measurement": "Activity", "setting": "[2]", "value": 83, "unit": "%"}, {"measurement": "Activity", "setting": "[3]", "value": 77, "unit": "%"}, {"measurement": "concentration at 24 h", "setting": "[4]", "value": 440, "unit": "nM"}, {"measurement": "concentration at 8 h", "setting": "[5]", "value": 2700, "unit": "nM"}, {"measurement": "metabolised at 0.25 h, 1 µM", "setting": "[6]", "value": 37, "unit": "%"}, {"measurement": "Activity", "setting": "[7]", "value": 52, "unit": "%"}, {"measurement": "solubility thermodynamic", "setting": "[8]", "value": 20, "unit": "µg/mL"}, {"measurement": "Activity", "setting": "[9]", "value": 64, "unit": "%"}, {"measurement": "Activity", "setting": "[10]", "value": "Dose-dependent effect"}, {"measurement": "metabolised at 0.25 h, 1 µM", "setting": "[11]", "value": 16, "unit": "%"}, {"measurement": "Activity", "setting": "[12]", "value": "Non-toxic"}, {"measurement": "concentration at 8 h", "setting": "[13]", "value": 1700, "unit": "nM"}, {"measurement": "IC50", "setting": "[14]", "value": 3.6, "unit": "µM"}, {"measurement": "Activity", "setting": "[15]", "value": "inactive"}, {"measurement": "Activity", "setting": "[16]", "value": 60, "unit": "%"}, {"measurement": "Activity", "setting": "[17]", "value": 86, "unit": "%"}, {"measurement": "Activity", "setting": "[18]", "value": 156, "unit": "%"}, {"measurement": "Drug metabolism", "setting": "[19]", "value": "Not Active"}, {"measurement": "Activity", "setting": "[20]", "value": 124, "unit": "%"}, {"measurement": "solubility thermodynamic", "setting": "[21]", "value": 1170, "unit": "µg/mL"}, {"measurement": "Activity", "setting": "[22]", "value": 101, "unit": "%"}, {"measurement": "Activity", "setting": "[23]", "value": 57, "unit": "%"}]}]}
